Measurements pooled from the literature.
Compare with care: the assays were run in different laboratories.
PIK3CA M1043I: Phosphatidylinositol 4,5-bisphosphate 3-kinase catalytic subunit alpha isoform (PIK3CA, Homo sapiens, UniProt P42336, M1043I)
PIK3CA E542K: Phosphatidylinositol 4,5-bisphosphate 3-kinase catalytic subunit alpha isoform (PIK3CA, Homo sapiens, UniProt P42336, E542K)
PIK3CA Q546K: Phosphatidylinositol 4,5-bisphosphate 3-kinase catalytic subunit alpha isoform (PIK3CA, Homo sapiens, UniProt P42336, Q546K)
PIK3CA C420R: Phosphatidylinositol 4,5-bisphosphate 3-kinase catalytic subunit alpha isoform (PIK3CA, Homo sapiens, UniProt P42336, C420R)
PIK3CA: Phosphatidylinositol 4,5-bisphosphate 3-kinase catalytic subunit alpha isoform (PIK3CA, Homo sapiens, UniProt P42336)
PIK3CA H1047Y: Phosphatidylinositol 4,5-bisphosphate 3-kinase catalytic subunit alpha isoform (PIK3CA, Homo sapiens, UniProt P42336, H1047Y)
PIK3CA I800L: Phosphatidylinositol 4,5-bisphosphate 3-kinase catalytic subunit alpha isoform (PIK3CA, Homo sapiens, UniProt P42336, I800L)
PIK3CA H1047L: Phosphatidylinositol 4,5-bisphosphate 3-kinase catalytic subunit alpha isoform (PIK3CA, Homo sapiens, UniProt P42336, H1047L)
PIK3CA E545A: Phosphatidylinositol 4,5-bisphosphate 3-kinase catalytic subunit alpha isoform (PIK3CA, Homo sapiens, UniProt P42336, E545A)

N[C@H]1CCN(c2nccc(-c3cnn4ncccc34)n2)C1
remaining binding (PIK3CA M1043I; binding; 1 µM): 91%

COc1cnc(Nc2cccc(S(N)(=O)=O)c2)nc1N1CCN(c2ccccc2)C(=O)C1
remaining binding (PIK3CA E542K; binding, competition with immobilised ligand; 1 µM): 91%

O=C(NCC1CCOCC1)c1n[nH]cc1NC(=O)c1c(F)cccc1F
remaining binding (PIK3CA M1043I; binding, competition with immobilised ligand; 1 µM): 100%

CCS(=O)(=O)c1cc2cc(C[C@@](O)(CC(C)(C)c3ccc(F)cc3C(N)=O)C(F)(F)F)[nH]c2cn1
remaining binding (PIK3CA M1043I; cell-free assay, competition with immobilised ligand; 1 µM): 99%

C[C@@H]1CCN(c2nccc(-c3cnn4ncccc34)n2)C1
remaining binding (PIK3CA Q546K; binding; 1 µM): 79%

O=C(Nc1c[nH]nc1C(=O)NC1CCNCC1)c1cc(F)cc(F)c1
remaining binding (PIK3CA C420R; binding, competition with immobilised ligand; 1 µM): 100%

Nc1ncc2c(n1)-c1c([nH]c3ccc(C#CC4CC4)cc13)CCCC2
remaining binding (PIK3CA; binding, competition with immobilised ligand; 1 µM): 90%

CCc1ccccc1C(=O)Nc1n[nH]c2c(C)c(F)c(C3C(C#N)=C(C)N(C)C(C)=C3C#N)cc12
remaining binding (PIK3CA H1047Y; cell-free assay, competition with immobilised ligand; 1 µM): 77%

C=CC(=O)N1CCC(C(=O)NCC(=O)N2CCN(c3nc(-c4cnc(N)nc4C(F)F)nc(N4CCOCC4)n3)CC2)CC1
remaining binding (PIK3CA I800L; binding, competition with immobilised ligand; 1 µM): 0%

CCN1CCN(Cc2ccc(C(=O)Nc3ccc(C)c(Oc4ccc5c(c4)CC(=O)N5)c3)cc2C(F)(F)F)CC1
remaining binding (PIK3CA I800L; binding, competition with immobilised ligand; 1 µM): 95%

CC1CCCN1c1nccc(-c2cnn3ncccc23)n1 (stereo not shown)
remaining binding (PIK3CA; binding; 1 µM): 100%

CN1CCN(c2ccc(Nc3nccc(-c4ccccc4)n3)cc2C(F)(F)F)CC1
remaining binding (PIK3CA E542K; binding; 10 µM): 70%

Cc1cnc(Nc2ccc(C(=O)N3CCC(N4CCCC4)CC3)cc2)nc1-c1cc2ccccc2s1
remaining binding (PIK3CA I800L; binding, competition with immobilised ligand; 1 µM): 100%

CCC(=O)N[C@H]1CC[C@@H](C(=O)N(C)c2ccc(-c3nc4ccccc4o3)cc2)C1
remaining binding (PIK3CA C420R; cell-free assay, competition with immobilised ligand; 1 µM): 92%

CNC(=O)[C@@H]1CC[C@@H](n2c(-c3ccc4cnccc4c3)nc3ccc(C(=O)NCc4cccc(C(N)=O)c4)cc32)C1
remaining binding (PIK3CA H1047L; binding, competition with immobilised ligand; 1 µM): 100%

O=C(c1ccc(Nc2nccc(-c3cc4ccccc4s3)n2)cc1)N1CCC(N2CCCC2)CC1
remaining binding (PIK3CA M1043I; binding, competition with immobilised ligand; 1 µM): 81%

CN1CCN(c2ccc(Nc3nccc(-c4cccc([N+](=O)[O-])c4)n3)cc2C(F)(F)F)CC1
remaining binding (PIK3CA C420R; binding; 10 µM): 53%

CNCc1ccccc1-c1csc([C@H](C)Nc2nc(C)nc3cc(OC)c(OC)cc23)c1
remaining binding (PIK3CA M1043I; cell-free assay, competition with immobilised ligand; 1 µM): 100%

O=C(c1ccc(Nc2ncc(Cl)c(-c3ccc(Cl)s3)n2)cc1)N1CCC(N2CCCC2)CC1
remaining binding (PIK3CA M1043I; binding, competition with immobilised ligand; 1 µM): 100%

CN(C)c1ncc(F)c(-c2cnn3ncccc23)n1
remaining binding (PIK3CA E545A; binding; 1 µM): 59%

CC1=C(C#N)[C@@H](c2ccc3[nH]nc(C)c3c2)C(C#N)=C(c2ccc(Cl)cc2)N1
remaining binding (PIK3CA E545A; cell-free assay, competition with immobilised ligand; 1 µM): 75.4%

CN(CCCC(F)(F)F)c1nccc(-c2cnn3ncccc23)n1
remaining binding (PIK3CA M1043I; binding; 1 µM): 100%

C[C@@H](c1ccc(-n2cnc3c(N)ncnc32)cc1)N1CCc2nn(C)c(Cc3ccccc3)c2C1=O
remaining binding (PIK3CA M1043I; binding, competition with immobilised ligand; 0.1 µM): 89%

CC(=O)c1c(NS(C)(=O)=O)c2cc(-c3ccc(Cl)cc3)c(-c3ccc(Cl)cc3Cl)nc2n(C)c1=O
remaining binding (PIK3CA; cell-free assay, competition with immobilised ligand; 1 µM): 100%

c1cncc(-c2cccc(Nc3nccc(NC4CCCCC4)n3)c2)c1
remaining binding (PIK3CA M1043I; binding, competition with immobilised ligand; 10 µM): 84%

COc1cnc(Nc2cccc(S(N)(=O)=O)c2)nc1N1CCN(c2ccccc2)CC1
remaining binding (PIK3CA; binding, competition with immobilised ligand; 1 µM): 98%

COc1ncc2cc3ccccc3nc2c1C#N
remaining binding (PIK3CA Q546K; cell-free assay, competition with immobilised ligand; 5 µM): 99%

FC(F)(F)c1ccc2c(c1)nc(-c1cccnc1)n2C1CC1
remaining binding (PIK3CA Q546K; cell-free assay, competition with immobilised ligand; 1 µM): 99%

O=C(c1ccc(Nc2ncc(Cl)c(-c3cc4ccccc4s3)n2)cc1)N1CCC(N2CCCC2)CC1
remaining binding (PIK3CA E545A; binding, competition with immobilised ligand; 1 µM): 99%

F[C@@H]1CCN(c2nccc(-c3cnn4ncccc34)n2)C1
remaining binding (PIK3CA C420R; binding; 1 µM): 90%

O=C(NCCCN1CCOCC1)c1ccc(Nc2ncc(Cl)c(-c3ccc(Cl)s3)n2)cc1
remaining binding (PIK3CA H1047L; binding, competition with immobilised ligand; 1 µM): 100%

C[C@H](NC(=O)c1cnc2n1[C@](C)(Cc1ccc(C#N)cc1)C(=O)N2c1cc(Cl)c(F)c(Cl)c1)C(=O)NC1(c2ccccn2)CC1
remaining binding (PIK3CA C420R; cell-free assay, competition with immobilised ligand; 1 µM): 93%

O=C(NCCCN1CCOCC1)c1ccc(Nc2nccc(-c3cc4ccccc4s3)n2)cc1
remaining binding (PIK3CA H1047Y; binding, competition with immobilised ligand; 1 µM): 73%

Cc1cnn2ncc(-c3ccnc(N(C)C)n3)c2c1
remaining binding (PIK3CA; binding; 1 µM): 100%
